Source: ChEMBL document CHEMBL1135596, “Synthesis and evaluation of indenopyrazoles as cyclin-dependent kinase inhibitors. 2. Probing the indeno ring substituent pattern” (J Med Chem, 2002)

Assays:
[1] = target: T1, Cyclin-dependent kinase 4/cyclin D1 (Homo sapiens, UniProt P11802); test: Compound was evaluated for 50% inhibition of Cyclin-dependent kinase 4-cyclin D1; format: protein-complex assay
Method in brief: (§1)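 CDK4/cyclin D1 from extracts of co-expressing cells; 50 mM Tris-HCl pH 7.6, 10 mM MgCl2, 10% DMSO, 1 mM DTT, 50 µM ATP with [γ-32P]ATP, 6 µg GST-Rb (Rb aa 378-928). Started with 4 units enzyme, 15 min at room temperature, stopped with EDTA/ATP buffer. Labeled GST-Rb captured on GSH-Sepharose and counted by scintillation. IC50 from fit of v/vo versus [I] with slope term.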

HCT-116 [2] = test: Toxicity tested against transformed human colon cancer cell line (HCT116); format: functional, cell-based
Method in brief: (§2)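 Sulforhodamine B growth assay. HCT116 colon carcinoma or AG1523 normal fibroblasts were seeded in McCoy's 5A with 5% FBS, at a density allowing 3-5 doublings. Incubation was 5 days (HCT116) or 6 days (AG1523) at 37 °C, 5% CO2. Cells were fixed with cold TCA, stained with 0.4% SRB, and dye was dissolved in 10 mM Tris base; OD read at 570 nm.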

AG1523 = test: Toxicity tested against normal human fibroblast cell line (AG1523); format: functional, cell-based; method in brief: as §2
[3] = target: T2, Cyclin-dependent kinase 2/cyclin E (Homo sapiens, UniProt P24941); test: Compound was evaluated for inhibition of Cyclin-dependent kinase 2-cyclin E; format: protein-complex assay
Method in brief: (§3)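 CDK2/his-cyclin E in 50 mM Tris-HCl pH 7.6, 10 mM MgCl2, 10% DMSO, 1 mM DTT, 50 µM ATP, 0.05 µCi [γ-32P]ATP, 6 µM GST-Rb. Incubated at room temperature, stopped with cold PBS containing 100 mM EDTA, 10 mM ATP, BSA and NP40. 32P incorporation into Rb measured; IC50 by fit of v/vo to [I] with slope factor.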

HCT-116 [4] = test: Effect of serum protein binding on inhibition of transformed cell line(PB HCT116) proliferation; format: functional, cell-based; conditions: Homo sapiens
Method in brief: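 HCT116 cells were grown as in the SRB assay, with 45 mg/mL human serum albumin plus 1 mg/mL α1-acid glycoprotein added together with graded compound. Growth was read out by MTT: 1 mg/mL solution added, 4 h at 37 °C. Formazan was solubilized in 0.04 N HCl/isopropanol and absorbance read at 570 nm against a 630 nm reference.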

[5] = target: T2, Cyclin-dependent kinase 2/cyclin E; test: Inhibition of Cyclin-dependent kinase 2-cyclin E; format: protein-complex assay; method in brief: as §3
[6] = target: T1, Cyclin-dependent kinase 4/cyclin D1; test: Inhibition of Cyclin-dependent kinase 4-cyclin D1; format: protein-complex assay; method in brief: as §1

T1 sequence (P11802 whole entry, the tested form may be a part): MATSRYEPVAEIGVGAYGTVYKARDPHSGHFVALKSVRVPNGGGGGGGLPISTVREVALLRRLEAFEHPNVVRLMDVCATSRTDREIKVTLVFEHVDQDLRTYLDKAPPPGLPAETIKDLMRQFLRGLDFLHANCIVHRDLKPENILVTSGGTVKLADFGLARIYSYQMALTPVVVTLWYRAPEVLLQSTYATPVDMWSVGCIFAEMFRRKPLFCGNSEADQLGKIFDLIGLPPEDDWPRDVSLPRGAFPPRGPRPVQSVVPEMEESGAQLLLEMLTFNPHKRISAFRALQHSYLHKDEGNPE
T1 sequence (P24385 whole entry, further chain, the tested form may be a part): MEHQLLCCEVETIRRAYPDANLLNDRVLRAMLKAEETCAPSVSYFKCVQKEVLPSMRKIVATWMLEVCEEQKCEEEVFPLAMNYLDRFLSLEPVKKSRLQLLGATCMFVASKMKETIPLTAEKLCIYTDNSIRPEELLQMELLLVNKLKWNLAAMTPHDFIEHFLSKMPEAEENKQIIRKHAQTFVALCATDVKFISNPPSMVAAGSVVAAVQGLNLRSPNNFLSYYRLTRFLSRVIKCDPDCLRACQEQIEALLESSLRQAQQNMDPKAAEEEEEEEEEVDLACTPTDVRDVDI

| Compound | IC50 [1] | IC50 [3] | IC50 (HCT-116 [4]) | IC50 [5] | IC50 [6] | IC50 (HCT-116 [2]) | IC50 (AG1523) |
| --- | --- | --- | --- | --- | --- | --- | --- |
| COc1ccc(-c2[nH]nc3c2C(=O)c2c(NC(=O)CN4CCN(C)CC4)cccc2-3)cc1 | 125 nM | 12 nM | – | – | – | – | – |
| COc1ccc(-c2[nH]nc3c2C(=O)c2c(NC(=O)Nc4ccccc4)cccc2-3)cc1 | 877 nM | 32 nM | – | – | – | – | – |
| COc1ccc(-c2[nH]nc3c2C(=O)c2c(NC(=O)CN(C)C)cccc2-3)cc1 | 900 nM | 44 nM | – | – | – | – | – |
| COc1ccc(-c2[nH]nc3c2C(=O)c2c(NC(=O)CN4CCC(C(N)=O)CC4)cccc2-3)cc1 | 76 nM | 8 nM | – | – | – | – | 400 nM |
| COc1ccc(-c2[nH]nc3c2C(=O)c2c(NC(=O)NCc4ccccc4)cccc2-3)cc1 | 307 nM | 95 nM | – | – | – | – | – |
| CCNCC(=O)Nc1cccc2c1C(=O)c1c-2n[nH]c1-c1ccc(OC)cc1 | 917 nM | 130 nM | – | – | – | – | – |
| COc1ccc(-c2[nH]nc3c2C(=O)c2c(NC(=O)NN4CCOCC4)cccc2-3)cc1 | 12 nM | 18 nM | 622 nM | – | – | 20 nM | 950 nM |
| COc1ccc(-c2[nH]nc3c2C(=O)c2c(NC(=O)CN)cccc2-3)cc1 | > 1400 nM | > 720 nM | – | – | – | – | – |
| COc1ccc(-c2[nH]nc3c2C(=O)c2c(NC(=O)CN4CCNCC4)cccc2-3)cc1 | 113 nM | 33 nM | – | – | – | – | – |
| COc1ccc(-c2[nH]nc3c2C(=O)c2c(NC(=O)CN4CCOCC4)cccc2-3)cc1 | 195 nM | 21 nM | – | – | – | – | – |
| COc1ccc(-c2[nH]nc3c2C(=O)c2c(NC(=O)CN4CCC(CN)CC4)cccc2-3)cc1 | 20 nM | 12 nM | – | – | – | 70 nM | 600 nM |
| COc1ccc(-c2[nH]nc3c2C(=O)c2c(NC(=O)CN4CCC(CO)CC4)cccc2-3)cc1 | 82 nM | 11 nM | – | – | – | – | – |
| COc1ccc(-c2c3c(nn2-c2ccccc2)-c2ccccc2C3=O)cc1 | > 200000 nM | > 280000 nM | – | – | – | – | – |
| COc1ccc(-c2[nH]nc3c2C(=O)c2c(O)cccc2-3)cc1 | 20000 nM | 5200 nM | – | – | – | – | – |
| CCCCNC(=O)Nc1cccc2c1C(=O)c1c(-c3ccc(OC)cc3)n[nH]c1-2 | 780 nM | 84 nM | – | – | – | – | – |
| COc1ccc(-c2[nH]nc3c2C(=O)c2c(N)cccc2-3)cc1 | 23000 nM | 8400 nM | – | – | – | – | – |
| COc1ccc(-c2c3c(nn2C)-c2ccccc2C3=O)cc1 | > 340000 nM | > 340000 nM | – | – | – | – | – |
| COc1ccc(-c2[nH]nc3c2C(=O)c2ccncc2-3)cc1 | 34500 nM | 4700 nM | – | – | – | – | – |

More lines, main results first:

| IC50 [1] | IC50 [3] | IC50 (HCT-116 [4]) | IC50 [5] | IC50 [6] | Compound | IC50 (HCT-116 [2]) | IC50 (AG1523) |
| --- | --- | --- | --- | --- | --- | --- | --- |
| 66 nM | 7 nM | 3200 nM | – | – | COc1ccc(-c2[nH]nc3c2C(=O)c2c(NC(N)=O)cccc2-3)cc1 | 57 nM | 413 nM |
| 21500 nM | – | – | – | – | COc1ccc(-c2[nH]nc3c2C(=O)c2cc(O)ccc2-3)cc1 | – | – |
| – | – | 1240 nM | 5 nM | 21 nM | COc1ccc(-c2[nH]nc3c2C(=O)c2c(NC(=O)NN(C)C)cccc2-3)cc1 | 28 nM | 385 nM |
| 1150 nM | 29 nM | > 58000 nM | – | – | COc1ccc(-c2[nH]nc3c2C(=O)c2c(NC(=O)NCc4ccncc4)cccc2-3)cc1 | 378 nM | > 24000 nM |
| 64 nM | 8 nM | > 5200 nM | – | – | COc1ccc(-c2[nH]nc3c2C(=O)c2c(NC(=O)CN4CCN(C(N)=O)CC4)cccc2-3)cc1 | 47 nM | > 400 nM |
| 26 nM | 7 nM | – | – | – | COc1ccc(-c2[nH]nc3c2C(=O)c2c(NC(=O)CN4CCN(C(=N)N)CC4)cccc2-3)cc1 | > 900 nM | – |
| > 1000 nM | 185 nM | – | – | – | COc1ccc(-c2[nH]nc3c2C(=O)c2c(NC(=O)CN4CCCCC4)cccc2-3)cc1 | – | – |
| > 1100 nM | 180 nM | – | – | – | COc1ccc(CNC(=O)Nc2cccc3c2C(=O)c2c(-c4ccc(OC)cc4)n[nH]c2-3)cc1 | – | – |
| 12 nM | 15 nM | – | – | – | COc1ccc(-c2[nH]nc3c2C(=O)c2c(NC(=O)NN4CCCC4)cccc2-3)cc1 | – | – |
| 55500 nM | – | – | – | – | COc1ccc(-c2[nH]nc3c2C(=O)c2cc(Cl)c(Cl)cc2-3)cc1 | – | – |
| 12 nM | 22 nM | – | – | – | COc1ccc(-c2[nH]nc3c2C(=O)c2c(NC(=O)NN4CCCCC4)cccc2-3)cc1 | – | – |
| 108000 nM | 210000 nM | – | – | – | COc1ccc(-c2[nH]nc3c2C(=O)c2cc(N)ccc2-3)cc1 | – | – |
| > 500 nM | 54 nM | – | – | – | COc1ccc(-c2[nH]nc3c2C(=O)c2c(NC(=O)CN4CCSCC4)cccc2-3)cc1 | – | – |
| > 2300 nM | > 2300 nM | – | – | – | COc1ccc(-c2[nH]nc3c2C(=O)c2c(NC(=O)N(C)Cc4ccccc4)cccc2-3)cc1 | – | – |
| > 361000 nM | – | – | – | – | COc1ccc(-c2[nH]nc3c2C(=O)c2cccnc2-3)cc1 | – | – |
| 9 nM | 12 nM | – | – | – | COc1ccc(-c2[nH]nc3c2C(=O)c2c(NC(=O)NN4CCN(C)CC4)cccc2-3)cc1 | 15 nM | 85 nM |
| > 1300 nM | > 1300 nM | – | – | – | CCN(CC)C(=O)Nc1cccc2c1C(=O)c1c(-c3ccc(OC)cc3)n[nH]c1-2 | – | – |
